# KCNK9 inh = inhibitors of human KCNK9 two-pore domain potassium channel | HEK293 KCNK9, FluxOR thallium flux fluorescence; hits give low values | 310,000 tested, 1.2% active | Q9NPC2 | B-score at 10 µM;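 active = ratio B-score over 3 SD below the library mean, with starting fluorescence within 5 SD of its mean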;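 note: negative B-score means less thallium flux so channel inhibition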
# Target sequence (Q9NPC2 whole entry, looked up, the tested form may be a part): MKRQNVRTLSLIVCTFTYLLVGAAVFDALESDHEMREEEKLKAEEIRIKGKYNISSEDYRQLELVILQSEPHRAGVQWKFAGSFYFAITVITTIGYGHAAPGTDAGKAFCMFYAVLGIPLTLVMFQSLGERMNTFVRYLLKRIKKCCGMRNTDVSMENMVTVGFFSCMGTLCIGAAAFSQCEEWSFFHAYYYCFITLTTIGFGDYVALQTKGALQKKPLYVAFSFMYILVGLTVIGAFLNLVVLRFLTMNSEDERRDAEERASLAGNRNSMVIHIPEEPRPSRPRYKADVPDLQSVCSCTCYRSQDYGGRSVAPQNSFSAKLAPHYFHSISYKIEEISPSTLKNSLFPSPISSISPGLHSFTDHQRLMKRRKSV
# KCNQ1 act = potentiators or activators of human KCNQ1 potassium channel | CHO-K1 KCNQ1, thallium flux FluxOR fluorescence; hits give high values | 310,000 tested, 0.35% active | B-score at 10 µM;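 active = fluorescence ratio B-score, a plate-corrected score, at least three library SD, with initial intensity B-score within 5 SD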
#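 System: CHO-K1 cells stably expressing KCNQ1 / Medium: assay buffer for compound exposure, DMSO matched across wells / Reagent: thallium- and potassium-containing depolarizing buffer / Compound: one concentration, matched DMSO / Incubation: 20 min compound pretreatment at room temperature / Measured by: kinetic FluxOR fluorescence, 10 s baseline plus 110 s post-stimulus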
# KCNK3 block = human KCNK3 channel inhibition, primary screen; 340,000 tested, 0.84% active; CHO-KCNK3 thallium flux, FluxOR fluorescence; hits give low values; O14649; B-score at 10 µM;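 active = B-score under library mean minus 4 SD, starting fluorescence ratio at most library mean plus 5 SD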;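 note: more negative B-score means stronger inhibition of thallium flux through KCNK3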
# KCNQ1 inh = human KCNQ1 channel inhibition; B-score at 10 µM; 310,000 tested, 1.3% active; CHO-K1 KCNQ1, FluxOR thallium flux fluorescence; hits give high values;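 active = compounds whose thallium flux B-score, printed positive for inhibition, exceeds three library SD while starting fluorescence stays within three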;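 note: channel opened by potassium depolarization with thallium stimulus after 20 min compound exposure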
# Kir21 inh = inhibitors of mouse Kir2.1 inward-rectifier potassium channel; P35561; 310,000 tested, 0.85% active; HEK293-Kir2.1, FluxOR thallium flux fluorescence; hits give low values; B-score at 10 µM; AID 1672;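 active = fluorescence ratio B-score at or below minus 3 SD of library scores, with starting-brightness B-score within 2 SD, cut at about -4.2 in these data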;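 note: channel flux triggered by added potassium and thallium sulfate stimulus; B-score of peak minus minimum fluorescence over baseline after thallium stimulus; more negative B-score means stronger Kir2.1 block with less thallium influx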
# hERG rescue = compounds protecting human hERG from proarrhythmic drug block. CHO-hERG, FluxOR thallium flux, dofetilide IC70 present. activation (rescue from dofetilide block), less the hit threshold, % at 10 µM. 310,000 tested, 0.51% active. AID 1511;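 active = activation above the mean of controls blocked by dofetilide plus 5 SD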;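 note: thallium influx through hERG after potassium depolarization seen as dye fluorescence rise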
# * marks the source's active call; other numbers are inactive results; i = inactive; . = no result shown. Only some compounds are listed: those with a hit (about 3.8% of all), similar ones and a draw of the others.
SMILES,KCNK9 inh,KCNQ1 act,KCNK3 block,KCNQ1 inh,Kir21 inh,hERG rescue
CCOC(=O)c1c(C)[nH]c(C)c1C(=O)CSc1nc2ccccc2c(=O)n1-c1ccc(Cl)cc1,i,i,i,6*,0.05,-8.7
O=C(O)c1cc([N+](=O)[O-])ccc1N1CCCCC1,i,i,i,i,-0.41,-3.3
Oc1ccccc1N=Nc1nc(-c2ccccc2)c(-c2ccccc2)[nH]1,i,i,i,10*,-0.06,-18.6
Cc1cc(O)c(C=O)c2c1C(=O)Oc1c(CO)c(O)c3c(c1O2)C(O)OC3=O (stereo not drawn),.,.,i,.,.,.
C/C=C(/C)C(=O)O[C@@H]1c2c(ccc3ccc(=O)oc23)O[C@@H]1C(C)(C)OC(=O)/C(C)=C\C,-7.14*,i,i,i,0.54,-7.6
COc1ccc(N=Nc2nc(-c3ccccc3)c(-c3ccccc3)[nH]2)cc1,i,i,i,6*,-0.02,-5.7
Cn1c(=O)cc(SCC(=O)NCCCN2CCN(c3ccc(F)cc3)CC2)c2ccccc21,i,i,i,i,-0.1,-12.2
CCOC(=O)C1=C(Cc2ccc(F)cc2)C(=O)c2ccccc2C1=O,i,i,i,i,-0.1,-14.3
COc1ccc(C(=O)C2CCCN(Cc3c(F)ccc(F)c3F)C2)c(OC)c1 (stereo not drawn),i,i,i,i,-2.07,-4.5
C=CCN1c2ccccc2C(=O)CS1(=O)=O,.,.,i,.,.,.
Cc1ccc(-c2csc(=Nc3cccnc3)n2CCCN2CCCC2=O)cc1C,i,i,i,i,-1.73,-9.2
Cc1cc(S(=O)(=O)Nc2ccc(F)cc2)c(C)s1,i,i,i,i,-1.07,-5.9
Clc1cccc(-c2ccc(-c3nc4ccccn4c3NCc3ccccc3)cc2)c1,.,.,-9.62*,.,.,.
CC(=O)Nc1cccc(NC(=O)c2c(-c3c(Cl)cccc3Cl)noc2C)c1,i,i,i,i,2.18,-5.4
CCN1Cc2c(/C=C/c3ccccc3)nc3ccc(OC)cc3c2N(c2cccc(Cl)c2)C1,i,i,i,i,-13*,-9.2
CC(=O)Nc1ccc(-n2c(C)nc(=O)c(-c3ccccc3)c2C)cc1,i,i,i,i,0.7,4.7*
O=C(CC1=NCCNC(c2ccccc2)C1)c1ccccc1O (stereo not drawn),i,i,i,i,-5.98*,-11.4
CN(C(=O)Cn1cccc1C1=NC(c2ccccc2)CO1)c1ccccc1 (stereo not drawn),i,i,i,i,-4.66*,-9.7
c1ccc2c(c1)OC(CCCN1CCCCC1)c1ccccc1S2 (stereo not drawn),i,i,i,i,-5.77*,-9.6
CCCCCSc1nnc2c(n1)OC(C)N(C(C)=O)c1ccccc1-2 (stereo not drawn),i,i,-10.3*,i,-0.33,-11.1
CCOC(=O)c1sc(NC(=O)CSc2nc(-c3ccco3)cc(C(F)(F)F)n2)c(C#N)c1C,i,i,i,i,-0.07,-7.4
Cc1ccc2[nH]c(=O)c(CN(Cc3cccnc3)Cc3nnnn3CC3CCCO3)cc2c1 (stereo not drawn),i,i,i,i,0.54,-11.3
Cc1ccc(C(NC(=O)C2CCCCC2)c2c(O)ccc3ccccc23)cc1 (stereo not drawn),i,i,i,9*,0.76,-16.4
CC(C)COc1ccc(-c2nn(-c3ccccc3)cc2C(=O)Nc2nccs2)cc1,i,9*,i,i,-0.85,14.2*
CCOC(=O)COc1nc(-c2ccc(C)cc2)cc(-c2ccco2)c1C#N,i,i,i,i,2.11,-7.0
SMILES,KCNK9 inh,KCNQ1 act,KCNK3 block,KCNQ1 inh,Kir21 inh,hERG rescue
COc1cccc(Oc2ccc(C(F)(F)F)cc2NC(=O)C2=COCCO2)c1,i,i,i,10*,1.13,-8.3
Cc1ccc(NC(=O)N(Cc2cccs2)Cc2cc3cc4c(cc3[nH]c2=O)OCO4)cc1,i,i,.,i,0.04,-11.8
COC(=O)c1ccc(NC(=O)CN2C(=O)CCC2=O)cc1,i,i,i,i,0.43,-6.5
COc1ccc(C)cc1NC(=O)c1cccc(-c2ccc(OC(C)=O)cc2)c1,-8.07*,i,i,i,-0.85,-6.3
COc1cccc(/C=C2/C(=O)NN(c3ccc(C)c(C)c3)C2=O)c1,i,i,i,i,-1.48,-1.5
CC(C)OC(=O)c1c(N)n(CCCN2CCOCC2)c2nc3ccccc3nc12,i,i,i,i,-0.05,-2.7
CCCCn1nc2cc(C(=O)N[C@H](C)C3CCCCC3)ccc2c1OCC,i,i,i,i,0.03,-8.9
COc1ccc(-n2c(NC(=O)c3ccc(Br)o3)c(C#N)c3nc4ccccc4nc32)cc1,i,i,.,7*,0.85,-13.8
O=C(CNC(=O)Cc1ccccc1)N=Nc1c(O)n(Cc2ccc3c(c2)OCO3)c2ccccc12,i,i,i,i,-4.58,-11.4
O=C(CN1c2cccc3cccc(c23)S1(=O)=O)Nc1ccc(F)c(F)c1F,.,.,-9.35*,.,.,.
CC(=O)Oc1c(S(=O)(=O)c2ccccc2)c(C)nn1C(C)(C)C,i,i,i,i,-1.53,-9.2
COc1cccc(CC(=O)Nc2ccccc2N2CCCC2)c1,i,i,i,i,-6.74*,-6.3
CCc1noc(C)c1C(=O)N1CCN(S(=O)(=O)c2ccc(C)cc2)CC1,i,i,i,i,-1.81,-15.3
O=C(Nc1cccnc1)Nc1cc(Cl)cc(Cl)c1,i,i,i,i,0.6,-18.3
CCn1c(Cc2ccc(OC)cc2)nc2ccccc21,i,i,i,i,-1.55,-10.2
CCOC(=O)C(CC(=O)O)=C(c1ccccc1)c1ccccc1,i,i,i,i,1.42,-11.2
Cc1ccsc1/C=N\NC(=O)CCc1c(C)n[nH]c1C,i,i,i,i,0.01,-14.5
CCCn1c(N2CCN(CC(=O)NCc3cccs3)CC2)nc2ccccc21,i,i,i,i,-0.21,-8.4
CN(CC(=O)NCCc1ccc(F)cc1)Cc1ccc(Br)cc1,i,i,i,i,-6.56*,-13.1
COc1ccc2[nH]c3c(NCc4ccco4)ncnc3c2c1,i,i,.,i,1.61,-12.7
Cc1ccc(-c2csc3nc[nH]c(=S)c23)cc1,i,26*,i,i,1.65,53.0*
CNC(=O)c1ccc(NC(=O)CN2c3cccc4cccc(c34)S2(=O)=O)cc1,i,i,i,i,1.8,13.9*
O=[N+]([O-])c1ccc(N/N=C/c2sc(N3CCOCC3)nc2-c2ccccc2)c(S(=O)(=O)Nc2ccccc2Cl)c1,.,.,i,.,.,.
COc1ccc(C(=O)N2CCNC(=O)C2CC(=O)Nc2ccc(C)cc2)cc1 (stereo not drawn),i,i,i,i,1.08,-2.9

# Compound activity from PubChem.
